Results reported in ChEMBL document CHEMBL1123669 (J Med Chem, 1987).

How the values were obtained:
Phosphodiesterase 3 [1] = biological target: T1, Phosphodiesterase 3 (Homo sapiens, UniProt Q14432+Q13370); assay: In vitro inhibition of cyclic AMP phosphodiesterase from human platelets.
Homo sapiens = organism: Homo sapiens; assay: Inhibition of ADP-induced platelet aggregation; assay type: functional
In short: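 Human citrated PRP (200g, 15 min, room temperature), aspirin-free donors. Compound in DMF or Me2SO preincubated 5 min with stirred PRP at 37 °C. Aggregation induced by 5 μM ADP, followed turbidimetrically. Repeated at least twice with different donors; IC50 graphical.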

Rattus norvegicus [2] = organism: Rattus norvegicus; assay: Inhibition of rat heart cAMP phosphodiesterase
Rattus norvegicus [3] = organism: Rattus norvegicus; assay: Inhibition of rat heart cAMP phosphodiesterase (weak partial inhibition)
Phosphodiesterase 3 [4] = biological target: T1, Phosphodiesterase 3; assay: Inhibition of human platelet cAMP phosphodiesterase at 10e-4 M

| Structure (SMILES) | IC50 (Phosphodiesterase 3 [1]) | IC50 (Homo sapiens) | IC25 (Rattus norvegicus [2]) | IC25 (Rattus norvegicus [3]) | IC50 (Phosphodiesterase 3 [4]) |
| --- | --- | --- | --- | --- | --- |
| COc1ccc2c(c1)CN1CC(=O)NC1=N2 | 1500 nM | 4000 nM | – | – | – |
| CN(C(=O)CCCOc1ccc2c(c1)CNC(=O)N2)C1CCCCC1 | 1300 nM | – | 880 nM | – | – |
| CN(C(=O)CCCOc1ccc2c(c1)C(=O)NCC(=O)N2)C1CCCCC1 | 3600 nM | – | 50000 nM | – | – |
| COc1ccc2nc(O)sc2c1 | 21000 nM | – | – | – | – |
| CN(C(=O)CCCOc1ccc2[nH]c(=O)[nH]c(=O)c2c1)C1CCCCC1 | 1150 nM | – | 1300 nM | – | – |
| CN(C(=O)CCCOc1ccc2c(c1)SCC(=O)N2)C1CCCCC1 | 1800 nM | – | 1400 nM | – | – |
| CN(C(=O)CCCOc1ccc2c(c1)CN1CC(=O)NC1=N2)C1CCCCC1 [LIXAZINONE] | 10 nM | 110 nM | 600 nM | – | – |
| COc1ccc2c(c1)COC(=O)N2 | 100000 nM | – | – | – | – |
| CN(C(=O)CCCOc1ccc2c(c1)CSC(=O)N2)C1CCCCC1 | 190 nM | – | 380 nM | – | – |
| CCCCCCOc1ccc2c(c1)CN1CC(=O)NC1=N2 | 290 nM | 62000 nM | 320 nM | – | – |
| CN(C(=O)CCCOc1ccc2c(c1)COC(=O)N2)C1CCCCC1 | 1150 nM | – | 1000 nM | – | – |
| CN(C(=O)CCCOc1ccc2nc(O)sc2c1)C1CCCCC1 | 10000 nM | – | > 10000 nM | – | – |
| CN(C(=O)CCCOc1ccc2c(c1)CCC(=O)N2)C1CCCCC1 | 1350 nM | – | 1500 nM | – | – |
| CN(C(=O)CCCOc1ccc2c(c1)OCC(=O)N2)C1CCCCC1 | 3400 nM | – | 1300 nM | – | – |
| CN(C(=O)CCCOc1ccc2[nH]c(=O)oc(=O)c2c1)C1CCCCC1 | 4400 nM | – | > 30000 nM | – | – |
| O=C1CN2Cc3c(ccc(Cl)c3Cl)N=C2N1 [ANAGRELIDE] | – | 2600 nM | – | > 100000 nM | – |
| CN(C(=O)CCCOc1ccc2[nH]c(=O)ccc2c1)C1CCCCC1 [CILOSTAMIDE] | – | 1900 nM | 700 nM | – | – |
| COc1ccc2c(c1)CSC(=O)N2 | 13000 nM | – | – | – | – |
| COc1ccc2c(c1)CNC(=O)N2 | – | – | – | – | 35000 nM |
